Positions count from the first letter of the chain named. Read-outs that look alike come from different tables or passages of the source.
Legend:
Experiment in all cases: Whole-cell voltage clamp, Zn^2+ modulation of GAQ gating
Type in all cases: cell-based
[1] = target: T1, human Hv1 WT (Homo sapiens, UniProt Q96D96)
T1 sequence (Q96D96 1-273): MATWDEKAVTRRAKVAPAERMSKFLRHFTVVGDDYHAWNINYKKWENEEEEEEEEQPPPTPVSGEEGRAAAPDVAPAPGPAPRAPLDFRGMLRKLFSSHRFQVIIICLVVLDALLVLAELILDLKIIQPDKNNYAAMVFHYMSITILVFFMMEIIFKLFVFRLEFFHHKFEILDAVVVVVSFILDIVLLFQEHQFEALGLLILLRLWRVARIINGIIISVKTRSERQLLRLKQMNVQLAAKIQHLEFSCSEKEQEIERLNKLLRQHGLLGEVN
Procedure, shortened: (§1)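 Whole-cell patch clamp at ~21°C. Pipette and bath (mM): ~80 TMA-MeSO3, 100 Bis-Tris, 8 HCl, pH 6.5, 310–320 mOsm. ZnCl2 was diluted into bath solution and applied by gravity superfusion, at least 2 min per change. Test step voltage was set per construct from its V0.5. G_STEP = end-of-step current/(V−V_REV). Effect = 1 − G_Zn/G_control, fitted to the Hill equation. IC50 and nH are means ± SEM from separate cells. ΔpIC50 was tested by unpaired t test, P<0.05.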

[2] = target: T2, human Hv1 E119A-H193A (Homo sapiens, UniProt Q96D96, E119A/H193A)
T2 sequence (Q96D96 1-273 E119A/H193A): T1 sequence (Q96D96 1-273) with E119A, H193A
Procedure, shortened: as §1

[3] = target: T3, human Hv1 E119H-H140A (Homo sapiens, UniProt Q96D96, E119H/H140A)
T3 sequence (Q96D96 1-273 E119H/H140A): T1 sequence (Q96D96 1-273) with E119H, H140A
Procedure, shortened: as §1

[4] = target: T4, human Hv1 D123H-H140A (Homo sapiens, UniProt Q96D96, D123H/H140A)
T4 sequence (Q96D96 1-273 D123H/H140A): T1 sequence (Q96D96 1-273) with D123H, H140A
Procedure, shortened: as §1

[5] = target: T5, human Hv1 D130H-H193A (Homo sapiens, UniProt Q96D96, D130H/H193A)
T5 sequence (Q96D96 1-273 D130H/H193A): T1 sequence (Q96D96 1-273) with D130H, H193A
Procedure, shortened: as §1

[6] = target: T6, human Hv1 D185A-H193A (Homo sapiens, UniProt Q96D96, D185A/H193A)
T6 sequence (Q96D96 1-273 D185A/H193A): T1 sequence (Q96D96 1-273) with D185A, H193A
Procedure, shortened: as §1

[7] = VSTEP 100 mV, calculated as log (IC50)
[8] = read-out: IC50, fit of the mean data to a Hill function, Fig. 4A
[9] = VSTEP 120 mV, calculated as log (IC50)

nH, fit of the mean data to a Hill function ([1]; Fig. 2C): 0.8 | Hill value ([1]; VSTEP 100 mV): 0.81 | pIC50 [1, 7]: 5.44 | Mean ΔpIC50 = (pIC50_1 - pIC50_2) ([2]; E119A-H193A vs E119A): −1.60 | Mean ΔpIC50 = (pIC50_1 - pIC50_2) ([2]; E119A-H193A vs H193A): −0.5 | nH, fit of the mean data to a Hill function ([2]; Fig. 4A): 0.8 | Hill value ([2]; VSTEP 100 mV): 0.78 | pIC50 [2, 7]: −3.56 | IC50 [2, 8]: 274 µM | Mean ΔpIC50 = (pIC50_1 - pIC50_2) ([3]; E119H-H140A vs H140A): 1.81 | nH, fit of the mean data to a Hill function ([3]; Fig. 4A): 1.2 | Hill value ([3]; VSTEP 120 mV): 2.09 | pIC50 [3, 9]: 6.23 | IC50 [3, 8]: 0.67 µM | Mean ΔpIC50 = (pIC50_1 - pIC50_2) ([4]; D123H-H140A vs H140A): 0.36 | nH, fit of the mean data to a Hill function ([4]; Fig. 4B): 0.5 | Hill value ([4]; VSTEP 80 mV): 0.58 | pIC50 ([4]; VSTEP 80 mV, calculated as log (IC50)): −4.78 | IC50 ([4]; read-out: IC50, fit of the mean data to a Hill function, Fig. 4B): 20.5 µM | IC50 ([4]; read-out: Mean IC50 @ VSTEP, VSTEP 80 mV, pH 6.5, mean of fits in separate cells): 18 µM | Mean ΔpIC50 = (pIC50_1 - pIC50_2) ([5]; D130H-H193A vs D130H): −0.16 | Mean ΔpIC50 = (pIC50_1 - pIC50_2) ([5]; D130H-H193A vs H193A): 1.44 | nH, fit of the mean data to a Hill function ([5]; Fig. 4C): 0.6 | Hill value ([5]; VSTEP 120 mV): 0.91 | pIC50 [5, 9]: 5.51 | IC50 ([5]; read-out: IC50, fit of the mean data to a Hill function, Fig. 4C): 5.6 µM | nH, fit of the mean data to a Hill function ([6]; Fig. 4D): 0.7 | Hill value ([6]; VSTEP 140 mV): 0.62 | pIC50 ([6]; VSTEP 140 mV, calculated as log (IC50)): −3.88 | IC50 ([6]; read-out: IC50, fit of the mean data to a Hill function, Fig. 4D): 99.2 µM
Structure (SMILES): [Cl-].[Cl-].[Zn+2] [Zn^2+, ZnCl2]

From PMC5987874 (The Journal of General Physiology, 2018)
